Experimental data taken from ChEMBL document CHEMBL3593157, “Discovery of a 1-isopropyltetrahydroisoquinoline derivative as an orally active N-type calcium channel blocker for neuropathic pain” (Bioorg Med Chem, 2015).

How the values were obtained:
[1] = Inhibition of N-type calcium channel in human IMR-32 cells by FLIPR assay; format: cell-based
Method in brief: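 Fluorometric imaging plate reader calcium assay in IMR-32 human neuroblastoma cells. Nitrendipine present to block endogenous L-type calcium channels. IC50 determined in duplicate in one experiment.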

[2] = target: Cytochrome P450 2C9 (Homo sapiens, UniProt P11712); assay: Inhibition of recombinant human CYP2C9 using 7-methoxy-4-trifluoromethylcoumarin as substrate after 45 mins by fluorescence-based assay; format: ADME
[3] = Aqueous solubility of the compound in Japanese Pharmacopoeia 1st fluid at pH 1.2; format: physicochemical
Method in brief: (§1)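 Solubility measured in Japanese Pharmacopoeia 1st fluid for the dissolution test (pH 1.2) and 2nd fluid (pH 6.8).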

[4] = target: Voltage-gated inwardly rectifying potassium channel KCNH2 (Homo sapiens, UniProt Q12809); assay: Inhibition of human ERG expressed in CHO cells after 10 mins by Rb efflux assay; format: cell-based
[5] = Intrinsic clearance in human liver microsomes at 0.2 uM measured up to 45 mins by LC-MS/MS analysis; format: ADME; details: read-out: CLH
Method in brief: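 Human liver microsomes (0.2 mg protein/mL) in 100 mM Na+–K+ phosphate buffer pH 7.4 with 1 mM NADPH and 0.1 mM EDTA, preincubated 5 min at 37 °C. Compound at 0.2 µM final, sampled at 0, 15, 30 and 45 min. Residual compound measured by LC–MS/MS. CLint = disappearance rate constant / microsomal protein, from a least-squares linear fit.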

[6] = Aqueous solubility of the compound in Japanese Pharmacopoeia 2nd fluid at pH 6.8; format: physicochemical; method in brief: as §1
[7] = target: Cytochrome P450 2D6 (Homo sapiens, UniProt P10635); assay: Inhibition of CYP2D6 in human liver microsomes using dextromethorphan as substrate preincubated for 30 mins before substrate addition measured after 20 mins by LC-MS/MS analysis
[8] = tested on: Mus musculus; assay: Antinociceptive activity in intrathecally dosed ddY mouse assessed as reduction of formalin-induced paw lifting/licking behavior administered 15 mins before formalin challenge measured up to 10 mins; format: functional
Method in brief: (§2)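 Male ddY mice given an intrathecal bolus. After 15 min, 2% formalin (20 µL) injected subcutaneously into the plantar hindpaw. Total lifting/licking time recorded for 0–10 min (first phase) and 15–25 min (second phase). Mean of n = 6 against vehicle, Dunnett's test. ED50 in nmol/body.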

[9] = tested on: Rattus norvegicus; assay: Neurotoxicity in Sprague-Dawley rat assessed as effect on motor coordination by measuring time spent on rod at 30 mg/kg, po by rotarod test; format: toxicity, organism-based; details: in vivo
Method in brief: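 Motor coordination in Sprague-Dawley rats after oral dosing, assessed by an accelerating rotarod test.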

[10] = tested on: Rattus norvegicus; assay: Analgesic activity in po dosed Sprague-Dawley rat L5/L6 spinal nerve ligation model assessed as reduction of mechanical allodynia; format: functional, organism-based
Method in brief: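 Male Sprague-Dawley rats with L5/L6 spinal nerve ligation (Chung method). Compound given orally at 1 to 10 mg/kg. Hindpaw withdrawal threshold to mechanical stimuli measured on the operated and non-operated sides against vehicle groups, n = 8. ED50 derived from the dose-response. Dunnett's test against the operated-side vehicle group.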

[11] = Lipophilicity, log D of the compound at pH 7.4; format: physicochemical
Method in brief: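 cLogD at pH 7.4 calculated with ACD/PhysChem Batch rather than measured.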

[12] = tested on: Mus musculus; assay: Antinociceptive activity in ddY mouse assessed as inhibition of formalin-induced paw lifting/licking behavior at 100 mg/kg, po administered 15 mins before formalin challenge measured up to 15 to 25 mins; format: functional
Method in brief: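 Male ddY mice dosed orally at 100 mg/kg. 2% formalin (20 µL) injected subcutaneously into the plantar hindpaw. Lifting/licking time in the second phase (15–25 min) expressed as % inhibition.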

[13] = tested on: Mus musculus; assay: Toxicity in intrathecally dosed ddY mouse at 10 to 100 […] measured up to 25 mins; format: organism-based; details: in vivo, icv_or_intrathecal
[14] = tested on: Mus musculus; assay: Antinociceptive activity in intrathecally dosed ddY mouse assessed as reduction of formalin-induced paw lifting/licking behavior administered 15 mins before formalin challenge measured after 15 to 25 mins; format: functional; method in brief: as §2

Chain of Cytochrome P450 2D6 (P10635 whole entry): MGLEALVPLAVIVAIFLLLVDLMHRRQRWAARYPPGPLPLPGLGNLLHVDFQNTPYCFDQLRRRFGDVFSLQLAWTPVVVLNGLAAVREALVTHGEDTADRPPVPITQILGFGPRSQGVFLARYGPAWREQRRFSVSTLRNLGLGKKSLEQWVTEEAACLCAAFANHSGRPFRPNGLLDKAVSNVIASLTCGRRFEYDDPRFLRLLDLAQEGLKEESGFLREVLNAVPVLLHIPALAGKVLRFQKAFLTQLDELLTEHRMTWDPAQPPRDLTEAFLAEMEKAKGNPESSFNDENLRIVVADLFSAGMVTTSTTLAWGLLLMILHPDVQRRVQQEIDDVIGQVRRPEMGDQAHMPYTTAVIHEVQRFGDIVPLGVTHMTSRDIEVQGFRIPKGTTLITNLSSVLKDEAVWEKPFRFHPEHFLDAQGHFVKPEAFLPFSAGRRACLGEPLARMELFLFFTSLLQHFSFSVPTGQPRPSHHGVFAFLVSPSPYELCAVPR
Chain of Voltage-gated inwardly rectifying potassium channel KCNH2 (Q12809 whole entry): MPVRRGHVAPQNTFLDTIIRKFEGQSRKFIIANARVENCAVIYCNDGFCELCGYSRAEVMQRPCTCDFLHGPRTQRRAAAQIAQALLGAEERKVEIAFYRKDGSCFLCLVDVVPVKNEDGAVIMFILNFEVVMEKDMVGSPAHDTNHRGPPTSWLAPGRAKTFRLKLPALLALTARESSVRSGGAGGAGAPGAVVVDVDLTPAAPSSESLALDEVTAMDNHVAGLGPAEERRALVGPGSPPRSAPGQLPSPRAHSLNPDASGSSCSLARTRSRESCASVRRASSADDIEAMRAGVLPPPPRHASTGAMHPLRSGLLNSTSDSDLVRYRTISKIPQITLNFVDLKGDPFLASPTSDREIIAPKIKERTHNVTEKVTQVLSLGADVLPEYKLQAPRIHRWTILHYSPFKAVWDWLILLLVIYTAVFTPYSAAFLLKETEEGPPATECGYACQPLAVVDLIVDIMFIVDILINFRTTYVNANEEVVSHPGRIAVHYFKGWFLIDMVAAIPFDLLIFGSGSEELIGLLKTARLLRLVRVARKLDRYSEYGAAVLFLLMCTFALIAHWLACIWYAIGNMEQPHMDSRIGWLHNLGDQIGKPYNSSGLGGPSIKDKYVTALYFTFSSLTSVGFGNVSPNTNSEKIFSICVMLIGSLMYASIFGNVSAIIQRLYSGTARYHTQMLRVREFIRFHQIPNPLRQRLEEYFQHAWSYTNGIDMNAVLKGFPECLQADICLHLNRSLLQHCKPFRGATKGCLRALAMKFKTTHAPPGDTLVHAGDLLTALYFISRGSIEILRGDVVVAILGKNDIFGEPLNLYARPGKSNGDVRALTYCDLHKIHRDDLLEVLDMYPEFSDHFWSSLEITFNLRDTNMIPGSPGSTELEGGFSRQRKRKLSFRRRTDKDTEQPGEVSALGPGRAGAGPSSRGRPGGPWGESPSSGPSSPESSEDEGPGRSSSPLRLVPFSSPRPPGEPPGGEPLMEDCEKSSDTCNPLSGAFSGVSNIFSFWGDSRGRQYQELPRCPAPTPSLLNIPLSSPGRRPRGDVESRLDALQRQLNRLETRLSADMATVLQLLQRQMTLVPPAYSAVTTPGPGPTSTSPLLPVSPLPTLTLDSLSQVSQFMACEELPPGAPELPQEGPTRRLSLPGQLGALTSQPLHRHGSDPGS
Chain of Cytochrome P450 2C9 (P11712 whole entry): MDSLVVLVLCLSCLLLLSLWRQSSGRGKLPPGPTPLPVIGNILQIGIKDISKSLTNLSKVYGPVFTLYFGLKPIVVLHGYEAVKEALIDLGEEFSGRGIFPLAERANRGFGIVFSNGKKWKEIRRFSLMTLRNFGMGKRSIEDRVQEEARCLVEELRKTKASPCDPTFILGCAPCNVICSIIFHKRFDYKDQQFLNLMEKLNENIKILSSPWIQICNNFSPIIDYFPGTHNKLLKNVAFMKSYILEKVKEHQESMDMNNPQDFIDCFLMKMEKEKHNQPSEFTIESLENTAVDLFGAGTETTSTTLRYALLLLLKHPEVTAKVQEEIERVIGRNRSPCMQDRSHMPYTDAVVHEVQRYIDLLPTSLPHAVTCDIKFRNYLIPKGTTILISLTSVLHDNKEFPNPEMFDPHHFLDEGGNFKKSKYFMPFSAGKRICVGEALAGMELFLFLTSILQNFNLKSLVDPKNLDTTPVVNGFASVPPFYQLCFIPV

| Compound | IC50 [1] | IC50 [7] | also measured |
| --- | --- | --- | --- |
| O=C(CNCC1(O)CCCCC1)N1CCc2ccccc2C1C1CCCC1 (stereo not drawn) | 990 nM |  |  |
| CC(C)C1c2ccccc2CCN1C(=O)CNCC1(O)CCCCC1 (stereo not drawn) | 1100 nM |  |  |
| COc1ccc2c(c1)CCN(C(=O)CNCC1(O)CCCCC1)[C@H]2C(C)C | 2100 nM |  | IC50 [2]: > 50000 nM; solubility [3]: > 100 µg/mL; IC50 [4]: > 100000 nM; CLint scaled at 0.2 µM [5]: 188 mL/min/kg; solubility [6]: > 100 µg/mL |
| O=C(CNCC1(O)CCCCC1)N1CCc2ccccc2C1C1CCOCC1 (stereo not drawn) | 4100 nM |  |  |
| CC(C)C1c2ccc(F)cc2CCN1C(=O)CNCC1(O)CCCCC1 (stereo not drawn) | 890 nM | 390 nM |  |
| Cc1ccc2c(c1)C(C(C)C)N(C(=O)CNCC1(O)CCCCC1)CC2 (stereo not drawn) | 1400 nM | < 780 nM |  |
| COc1ccc2c(c1)C(C(C)C)N(C(=O)CNCC1(O)CCCCC1)CC2 (stereo not drawn) | 1600 nM |  |  |
| CCC(CC)C1c2ccccc2CCN1C(=O)CNCC1(O)CCCCC1 (stereo not drawn) | 730 nM | < 780 nM |  |
| Cc1cccc2c1CCN(C(=O)CNCC1(O)CCCCC1)C2C(C)C (stereo not drawn) | 1400 nM | < 780 nM |  |
| COc1ccc2c(c1)CCN(C(=O)CNCC1(O)CCCCC1)[C@@H]2C(C)C | 1900 nM |  | IC50 [2]: > 50000 nM; Activity [8]: Dose-dependent effect; ED50 [8]: >100 nmol; solubility [3]: > 100 µg/mL; IC50 [4]: > 100000 nM; Activity [9]: Non-toxic; Activity [10]: Dose-dependent effect; logD [11]: 2.4; inhibition in vivo at 100 mg/kg [12]: 64%; CLint scaled at 0.2 µM [5]: 101 mL/min/kg; Activity [13]: Non-toxic; solubility [6]: > 100 µg/mL; Activity [14]: Dose-dependent effect; ED50 [14]: 25.4 nmol |
| CC(C)(C)C1c2ccccc2CCN1C(=O)CNCC1(O)CCCCC1 (stereo not drawn) | 800 nM | < 780 nM |  |
| Cc1cccc2c1C(C(C)C)N(C(=O)CNCC1(O)CCCCC1)CC2 (stereo not drawn) | 1600 nM | < 780 nM |  |
| COC(C)(C)C1c2ccccc2CCN1C(=O)CNCC1(O)CCCCC1 (stereo not drawn) | 3700 nM |  |  |
| O=C(CNCC1(O)CCCCC1)N1CCc2ccccc2C1 | 8000 nM |  |  |
| CC(C)C1c2c(F)cccc2CCN1C(=O)CNCC1(O)CCCCC1 (stereo not drawn) | 1500 nM |  |  |
| CC(C)C1c2cc(F)ccc2CCN1C(=O)CNCC1(O)CCCCC1 (stereo not drawn) | 1300 nM | 680 nM |  |
| COc1cccc2c1C(C(C)C)N(C(=O)CNCC1(O)CCCCC1)CC2 (stereo not drawn) | 1400 nM |  |  |
| O=C(CNCC1(O)CCCCC1)N1CCc2ccccc2[C@@H]1c1ccccc1 | 1000 nM | < 390 nM |  |
| CC1c2ccccc2CCN1C(=O)CNCC1(O)CCCCC1 (stereo not drawn) | 2900 nM |  |  |
| COc1ccc2c(c1)CCN(C(=O)CNCC1(O)CCCCC1)C2C(C)C (stereo not drawn) | 1300 nM |  |  |
| CC(C)(O)C1c2ccccc2CCN1C(=O)CNCC1(O)CCCCC1 (stereo not drawn) | 6100 nM |  |  |
